Measurements collected from several papers.
Lines come from different studies, so protocols differ.
CYP1A1: Cytochrome P450 1A1 (CYP1A1, Homo sapiens, UniProt P04798)

`CC[C@H](NC(=O)[C@H](CS(=O)(=O)CC1CC1)N[C@@H](c1ccc(F)cc1)C(F)(F)F)C(=O)C(=O)NC1CC1` gave a Ki of 0.04 nM (Cathepsin S (Ctss, Mus musculus, UniProt O70370); enzyme activity, inhibitor).
`O=c1cc(-c2ccccc2)oc2c1ccc1ccccc12` has a Ki of 43 nM (CYP1A1; enzyme activity, inhibitor, fluorescence; 6 min, pH 7.6).
For `CCc1cc(O)c(Oc2cccnc2F)cc1F`, the Ki was 0.35 nM (Enoyl-[acyl-carrier-protein] reductase [NADPH] FabI (Staphylococcus aureus, UniProt Q6GI75); enzyme activity, inhibitor).
`O=C(O)CCC(NC(=O)NC(CCCCNC(=O)CCCCCCC(=O)NCCCCC(NC(=O)C(Cc1ccccc1)NC(=O)C(Cc1ccccc1)NC(=O)CN1CCN(CC(=O)O)CCN(CC(=O)O)CCN(CC(=O)O)CC1)C(=O)O)C(=O)O)C(=O)O` (centres unmarked) gave a Ki of 1.23 nM (Glutamate carboxypeptidase 2 (FOLH1, Homo sapiens, UniProt Q04609); enzyme activity, inhibitor, fluorescence).
With `CC[C@H](C)[C@H](NC(=O)[C@H](CCC(=O)O)NC(=O)[C@H](CC(=O)O)NC(=O)CNC(=O)[C@H](CC(C)C)NC(=O)[C@H](CCCNC(=N)N)NC(=O)[C@H](CCCNC(=N)N)NC(=O)[C@H](CC(C)C)NC(=O)CNC(=O)[C@H](CCC(N)=O)NC(=O)[C@@H](NC(=O)[C@H](CCSC)NC(=O)[C@H](Cc1c[nH]c2ccccc12)NC(=O)[C@@H](NC(=O)[C@H](CCC(=O)O)NC(=O)[C@@H]1CCCN1C(=O)[C@H](CCCNC(=N)N)NC(C)=O)[C@@H](C)CC)[C@@H](C)O)C(=O)N[C@@H](CC(N)=O)C(=O)N[C@@H](C)C(=O)N[C@@H](Cc1ccc(O)cc1)C(=O)N[C@@H](Cc1ccc(O)cc1)C(=O)N[C@@H](C)C(=O)N[C@@H](CCCNC(=N)N)C(N)=O` the Ki was 1500 nM (Bcl-2-like protein 2 (BCL2L2, Homo sapiens, UniProt Q92843); ligand displacement, FP).
The Ki of `NCCCC[C@H](NC(=O)[C@@H]1CCCN1C(=O)[C@@H]1CSSC[C@H](N)C(=O)N[C@@H](Cc2ccc(O)cc2)C(=O)N[C@@H](Cc2ccccc2)C(=O)N[C@@H](CCC(N)=O)C(=O)N[C@@H](CC(N)=O)C(=O)N1)C(=O)NCC(N)=O` is reported as 1.8 nM (Vasopressin V1a receptor (AVPR1A, Homo sapiens, UniProt P37288); ligand displacement, radioligand; cell membranes).
`COc1cc(O)c(CC=C(C)C)c(O)c1C(=O)/C=C/c1ccc(O)cc1` gave a Ki of 110 nM (CYP1A1; enzyme activity, inhibitor, fluorescence; 15 min, pH 7.4).
`CC[C@H](C)[C@H](NC(=O)[C@H](CCC(=O)O)NC(=O)[C@H](CC(=O)O)NC(=O)CNC(=O)[C@H](CC(C)C)NC(=O)[C@H](CCCNC(=N)N)NC(=O)[C@H](CCC(N)=O)NC(=O)[C@H](CC(C)C)NC(=O)[C@H](CO)NC(=O)[C@H](CCC(N)=O)NC(=O)[C@@H](NC(=O)[C@H](CC(C)C)NC(=O)[C@H](Cc1c[nH]c2ccccc12)NC(=O)[C@@H](NC(=O)[C@H](CCC(=O)O)NC(=O)[C@@H]1CCCN1C(=O)[C@H](CCCNC(=N)N)NC(C)=O)[C@@H](C)CC)[C@@H](C)O)C(=O)N[C@@H](CC(N)=O)C(=O)N[C@@H](C)C(=O)N[C@@H](Cc1ccc(O)cc1)C(=O)N[C@@H](Cc1ccc(O)cc1)C(=O)N[C@@H](C)C(=O)N[C@@H](CCCNC(=N)N)C(N)=O` gave a Ki of roughly 2700 nM (Apoptosis regulator Bcl-2 (BCL2, Homo sapiens, UniProt P10415); ligand displacement, FP).
